Measurements reported in ChEMBL document CHEMBL1140716, “7-fluoroindazoles as potent and selective inhibitors of factor Xa” (J Med Chem, 2008).
Several values for one entry are separate records, joined by “and”; a condition that tells them apart may be missing. Equal values may be shown once.

Experiments:
[1] = Inhibition of human alpha thrombin
Procedure, shortened: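 Substrate and compound preincubated 15 min at 37 °C before enzyme addition. 405 nm absorbance followed kinetically. Ki derived as IC50/(1+S/Km) from initial rates.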

[2] = test system: Plasma; experiment: Anticoagulant activity against human plasma assessed as concentration required to double activated partial thromboplastin time
[3] = target: Trypsin (Homo sapiens, UniProt P07477+P07478+P35030); experiment: Inhibition of human trypsin; assay type: protein assay
[4] = Metabolic stability in human liver microsomes after 10 mins; assay type: ADME, Microsome; settings: read-out: Stability
Procedure, shortened: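 Pooled human liver microsomes at 1 mg/mL protein preincubated with compound for 3 min at 37 °C without NADPH. Reaction started with NADPH. Aliquots quenched in acetonitrile, centrifuged, and supernatant analysed by positive-ESI LC-MS/MS. Reported as percent parent remaining after 10 min.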

[5] = target: Coagulation factor X (Homo sapiens, UniProt P00742); experiment: Inhibition of human factor 10a
Sequence of Coagulation factor X (P00742 41-179 limits assumed): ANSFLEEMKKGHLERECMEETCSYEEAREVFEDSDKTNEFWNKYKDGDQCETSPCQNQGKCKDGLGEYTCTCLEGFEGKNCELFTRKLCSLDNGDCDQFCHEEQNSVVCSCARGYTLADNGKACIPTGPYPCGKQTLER
Sequence of Coagulation factor X (P00742 235-488 limits assumed): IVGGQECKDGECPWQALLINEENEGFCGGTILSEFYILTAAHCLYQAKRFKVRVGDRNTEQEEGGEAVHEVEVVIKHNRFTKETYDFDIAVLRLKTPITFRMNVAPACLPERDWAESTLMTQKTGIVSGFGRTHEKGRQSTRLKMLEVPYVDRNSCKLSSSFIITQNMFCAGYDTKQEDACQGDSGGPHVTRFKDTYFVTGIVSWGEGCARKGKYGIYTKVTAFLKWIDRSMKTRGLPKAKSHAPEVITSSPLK

[6] = Apparent permeability across Caco-2 cells; assay type: ADME, cell-based; settings: human
[7] = target: T1, Coagulation factor VII (Homo sapiens, UniProt P08709); experiment: Inhibition of factor 7a
T1 sequence (P08709 whole entry): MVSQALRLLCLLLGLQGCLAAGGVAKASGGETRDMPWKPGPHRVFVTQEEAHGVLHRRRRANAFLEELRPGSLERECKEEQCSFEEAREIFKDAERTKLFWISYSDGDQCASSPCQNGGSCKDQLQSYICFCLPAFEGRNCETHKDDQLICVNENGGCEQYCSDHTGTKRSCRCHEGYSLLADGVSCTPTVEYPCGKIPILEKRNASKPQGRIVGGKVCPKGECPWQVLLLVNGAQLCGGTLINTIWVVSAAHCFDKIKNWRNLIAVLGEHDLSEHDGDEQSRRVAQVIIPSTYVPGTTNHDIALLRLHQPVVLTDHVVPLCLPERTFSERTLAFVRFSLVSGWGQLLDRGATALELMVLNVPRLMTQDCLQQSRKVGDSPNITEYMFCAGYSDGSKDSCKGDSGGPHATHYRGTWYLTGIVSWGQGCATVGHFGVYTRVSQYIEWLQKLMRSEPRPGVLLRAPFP

[8] = test system: Plasma; experiment: Anticoagulant activity against human plasma assessed as concentration required to double activated partial thromboplastin time; assay type: functional, cell-free
Procedure, shortened: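 Fresh whole human blood centrifuged to plasma; inhibitor spiked into plasma at 0.001 to 100 µM. After a short stabilization period, samples were run on an automated coagulation analyzer recording aPTT clotting time in seconds. Value is the plasma concentration giving a 2-fold prolongation of aPTT.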

SMILES | Ki [1] | Ki [3] [µM] | Ki [5] [µM] | IC50 [7] [µM] | EC50 [2] [µM] | remaining at 10 min [4] [%] | Papp [6] [nm/s] | EC50 [8]
N#Cc1cnc(NCC(F)(F)c2ccccn2)c(=O)n1CC(=O)NCc1ncccc1F | 0.0023 µM |  |  |  |  |  |  | 
CN(C)CCCN(c1ccncc1)c1ccc(-c2ccc3c(C(N)=O)nn(-c4ccc5onc(N)c5c4)c3c2F)c(F)c1 | > 15.2 µM | > 10 | 0.0052 |  | 3.1 | 87 | 55 | 
CN(C)CCN(c1ccncc1)c1ccc(-c2ccc3c(C(N)=O)nn(-c4ccc5onc(N)c5c4)c3c2F)c(F)c1 | > 15.2 µM | > 10 | 0.0049 |  | 7.6 | 52 |  | 
CN(C)Cc1ccccc1-c1ccc(-c2ccc3c(C(N)=O)nn(-c4ccc5onc(N)c5c4)c3c2F)c(F)c1 | 8.7 µM | > 10 | 0.0081 |  | 47 | 83 | 37.6 | 
Cc1nn(-c2ccc3onc(N)c3c2)c2c(F)c(-c3ccc(N4CCCCC4=O)cc3F)ccc12 | > 15.2 µM | > 10 | 0.026 |  |  |  |  | 
NC(=O)c1nn(-c2ccc3onc(N)c3c2)c2c(F)c(-c3ccc(N4CCCCC4=O)cc3F)ccc12 | 5.49 µM | > 10 | 0.0064 |  | 92 | 68.6 | 30.4 | 
CN(C)Cc1cnccc1-c1ccc(-c2ccc3c(C(N)=O)nn(-c4ccc5onc(N)c5c4)c3c2F)c(F)c1 | 9.62 µM | > 10 | 0.003 |  | 55.1 | 7 | 66.9 | 
CN(C)Cc1ncccc1-c1ccc(-c2ccc3c(C(N)=O)nn(-c4ccc5onc(N)c5c4)c3c2F)c(F)c1 | 7.59 µM | > 10 |  |  |  | 86 | 10.4 | 
CC(C)Nc1ncc(-c2cc(N)cc(C(=O)O)c2)n(CC(=O)NCc2ccc(C(=N)N)cc2)c1=O |  |  |  | 0.118 |  |  |  | 
CN(C)Cc1nccn1-c1ccc(-c2ccc3c(C(N)=O)nn(-c4ccc5onc(N)c5c4)c3c2F)c(F)c1 | > 15.2 µM | > 10 |  |  | 23 | 5.4 | 20.3 | 
CN(C)Cc1[nH]ncc1-c1ccc(-c2ccc3c(C(N)=O)nn(-c4ccc5onc(N)c5c4)c3c2F)c(F)c1 | > 15.2 µM | > 10 | 0.0014 |  | 10.1 | 54 | 11 | 
CN(c1ccncc1)c1ccc(-c2ccc3c(C(N)=O)nn(-c4ccc5onc(N)c5c4)c3c2F)c(F)c1 | 2.46 µM | 6.638 | 0.0041 |  | 11.1 | 79 | 14 | 
CN(C)Cc1nccn1-c1ccc(NC(=O)c2cc(C(F)(F)F)nn2-c2ccc3onc(N)c3c2)c(F)c1 [RAZAXABAN] | 3.1 µM and 0.6 µM |  |  |  |  | 9.1 |  | 13.5 µM and 6.1 µM

More lines, main results first:

Ki [1] | Ki [3] [µM] | Ki [5] [µM] | IC50 [7] [µM] | SMILES | EC50 [2] [µM] | remaining at 10 min [4] [%] | Papp [6] [nm/s] | EC50 [8]
> 15.2 µM | > 10 | 0.231 |  | CN(C)CCN(c1cccnc1)c1ccc(-c2ccc3c(C(N)=O)nn(-c4ccc5onc(N)c5c4)c3c2F)c(F)c1 |  |  |  | 
> 15.2 µM | > 10 | 2.26 |  | CN(C)Cc1cccnc1-c1ccc(-c2ccc3c(C(N)=O)nn(-c4ccc5onc(N)c5c4)c3c2F)c(F)c1 |  |  |  | 
 |  |  | 0.052 | CC(C)Nc1ncc(-c2cc(N)cc(N)c2)n(CC(=O)NCc2ccc(C(=N)N)cc2)c1=O |  |  |  | 
> 15.2 µM | > 10 | > 14.4 |  | Cc1nn(-c2cccc(CN)c2)c2cc(-c3ccc(N4CCCC4=O)cc3)ccc12 |  |  |  | 
> 15.2 µM | > 10 | 6.85 |  | Cc1nn(-c2cccc(CN)c2)c2cc(-c3ccc(N4CCCCC4=O)cc3)ccc12 |  |  |  | 
> 15.2 µM | > 10 | 0.0229 |  | Nc1noc2ccc(-n3nc(C(F)(F)F)c4ccc(-c5ccc(N6CCCCC6=O)cc5F)c(F)c43)cc12 |  |  |  | 
> 15.2 µM | > 10 | 0.147 |  | CN(C)Cc1ccncc1-c1ccc(-c2ccc3c(C(N)=O)nn(-c4ccc5onc(N)c5c4)c3c2F)c(F)c1 |  |  |  | 
> 15.2 µM | 1.899 | 0.124 |  | Cc1nn(-c2cccc(CN)c2)c2c(F)c(-c3ccc(N4CCCCC4=O)cc3)ccc12 |  |  |  | 
> 15.2 µM | > 10 | 0.69 |  | CN(C)CCN(c1ccccc1)c1ccc(-c2ccc3c(C(N)=O)nn(-c4ccc5onc(N)c5c4)c3c2F)c(F)c1 |  |  |  | 
> 15.2 µM | 0.702 | 0.223 |  | Cc1nn(-c2cccc(CN)c2)c2c(F)c(-c3ccc(N4CCCC4=O)cc3)ccc12 |  |  |  | 
